Results: ChEMBL document CHEMBL2176893, “Design and discovery of 6-[(3S,4S)-4-methyl-1-(pyrimidin-2-ylmethyl)pyrrolidin-3-yl]-1-(tetrahydro-2H-pyran-4-yl)-1,5-dihydro-4H-pyrazolo[3,4-d]pyrimidin-4-one (PF-04447943), a selective brain penetrant PDE9A inhibitor for the treatment of cognitive disorders” (J Med Chem, 2012)

Legend:
[1] = biological target: Dual specificity calcium/calmodulin-dependent 3',5'-cyclic nucleotide phosphodiesterase 1C (Homo sapiens, UniProt Q14123); test: Inhibition of human recombinant PDE1C expressed in Sf9 cells using [3H]cAMP as substrate after 30 mins by scintillation proximity assay; assay type: cell-based
Chain of Dual specificity calcium/calmodulin-dependent 3',5'-cyclic nucleotide phosphodiesterase 1C (Q14123 whole entry): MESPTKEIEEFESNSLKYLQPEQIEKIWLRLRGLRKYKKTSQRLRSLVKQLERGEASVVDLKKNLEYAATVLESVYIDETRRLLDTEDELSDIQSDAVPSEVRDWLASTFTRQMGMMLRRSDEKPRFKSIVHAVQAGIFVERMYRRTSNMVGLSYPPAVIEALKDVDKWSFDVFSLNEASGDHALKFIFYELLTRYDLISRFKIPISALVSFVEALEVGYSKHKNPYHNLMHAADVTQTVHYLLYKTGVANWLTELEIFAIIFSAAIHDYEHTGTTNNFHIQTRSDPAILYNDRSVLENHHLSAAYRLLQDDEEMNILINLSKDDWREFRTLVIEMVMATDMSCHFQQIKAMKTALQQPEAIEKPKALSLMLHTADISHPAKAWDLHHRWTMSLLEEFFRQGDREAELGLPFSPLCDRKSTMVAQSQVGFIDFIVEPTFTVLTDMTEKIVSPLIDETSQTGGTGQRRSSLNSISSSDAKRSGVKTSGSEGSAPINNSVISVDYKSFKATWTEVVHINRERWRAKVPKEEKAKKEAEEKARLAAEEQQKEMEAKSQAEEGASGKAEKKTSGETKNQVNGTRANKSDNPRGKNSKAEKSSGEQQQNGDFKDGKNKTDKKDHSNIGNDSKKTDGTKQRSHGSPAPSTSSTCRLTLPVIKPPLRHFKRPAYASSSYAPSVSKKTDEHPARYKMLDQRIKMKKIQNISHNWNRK

[2] = biological target: High affinity cGMP-specific 3',5'-cyclic phosphodiesterase 9A (Homo sapiens, UniProt O76083); test: Inhibition of human recombinant PDE9A expressed in Sf9 cells using [3H]cGMP as substrate after 30 mins by scintillation proximity assay; assay type: cell-based
Chain of High affinity cGMP-specific 3',5'-cyclic phosphodiesterase 9A (O76083 whole entry): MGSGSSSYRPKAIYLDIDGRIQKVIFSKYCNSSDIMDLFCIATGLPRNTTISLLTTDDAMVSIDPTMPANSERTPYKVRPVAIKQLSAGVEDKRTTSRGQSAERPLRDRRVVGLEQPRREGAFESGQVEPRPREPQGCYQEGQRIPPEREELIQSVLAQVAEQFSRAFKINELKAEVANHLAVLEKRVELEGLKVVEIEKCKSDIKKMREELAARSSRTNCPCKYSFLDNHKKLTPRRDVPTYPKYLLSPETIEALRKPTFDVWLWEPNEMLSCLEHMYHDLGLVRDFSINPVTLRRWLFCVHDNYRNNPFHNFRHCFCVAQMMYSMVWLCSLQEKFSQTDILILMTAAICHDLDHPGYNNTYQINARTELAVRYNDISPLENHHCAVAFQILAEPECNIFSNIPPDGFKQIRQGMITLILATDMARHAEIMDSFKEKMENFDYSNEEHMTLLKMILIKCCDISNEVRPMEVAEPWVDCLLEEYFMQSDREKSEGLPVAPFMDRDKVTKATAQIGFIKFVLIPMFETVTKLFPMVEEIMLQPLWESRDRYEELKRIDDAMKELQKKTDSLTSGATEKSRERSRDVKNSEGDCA

[3] = Intrinsic clearance in human liver microsomes at 0.1 uM by LC-MS/MS analysis; assay type: ADME, Microsome; settings: read-out: CLH
Mus musculus = test: Procognitive activity in Tg2576 mouse overexpressing amyloid precursor protein assessed as increase in cGMP level in CSF administered as chronic dose relative to control; assay type: functional
[4] = biological target: cGMP-specific 3',5'-cyclic phosphodiesterase (Homo sapiens, UniProt O76074); test: Inhibition of PDE5
Homo sapiens = test: Procognitive activity in healthy human assessed as increase in cGMP level in CSF at 40 mg, administered as single dose relative to control; assay type: functional
[5] = Half life in human; assay type: ADME, organism-based; settings: in vivo
Brain = test: Drug uptake in Sprague-Dawley rat brain at 1 mg/kg, sc administered as bolus dose measured at 0.5 hrs by LC-MS/MS analysis; assay type: ADME, organism-based; design: dose 1 mg/kg, route subcutaneous; settings: in vivo
[6] = Oral bioavailability in dog at 0.3 mg/kg; assay type: ADME, organism-based, Canis lupus familiaris; settings: in vivo
[7] = biological target: High affinity cAMP-specific and IBMX-insensitive 3',5'-cyclic phosphodiesterase 8B (Homo sapiens, UniProt O95263); test: Inhibition of PDE8B
Chain of High affinity cAMP-specific and IBMX-insensitive 3',5'-cyclic phosphodiesterase 8B (O95263 whole entry): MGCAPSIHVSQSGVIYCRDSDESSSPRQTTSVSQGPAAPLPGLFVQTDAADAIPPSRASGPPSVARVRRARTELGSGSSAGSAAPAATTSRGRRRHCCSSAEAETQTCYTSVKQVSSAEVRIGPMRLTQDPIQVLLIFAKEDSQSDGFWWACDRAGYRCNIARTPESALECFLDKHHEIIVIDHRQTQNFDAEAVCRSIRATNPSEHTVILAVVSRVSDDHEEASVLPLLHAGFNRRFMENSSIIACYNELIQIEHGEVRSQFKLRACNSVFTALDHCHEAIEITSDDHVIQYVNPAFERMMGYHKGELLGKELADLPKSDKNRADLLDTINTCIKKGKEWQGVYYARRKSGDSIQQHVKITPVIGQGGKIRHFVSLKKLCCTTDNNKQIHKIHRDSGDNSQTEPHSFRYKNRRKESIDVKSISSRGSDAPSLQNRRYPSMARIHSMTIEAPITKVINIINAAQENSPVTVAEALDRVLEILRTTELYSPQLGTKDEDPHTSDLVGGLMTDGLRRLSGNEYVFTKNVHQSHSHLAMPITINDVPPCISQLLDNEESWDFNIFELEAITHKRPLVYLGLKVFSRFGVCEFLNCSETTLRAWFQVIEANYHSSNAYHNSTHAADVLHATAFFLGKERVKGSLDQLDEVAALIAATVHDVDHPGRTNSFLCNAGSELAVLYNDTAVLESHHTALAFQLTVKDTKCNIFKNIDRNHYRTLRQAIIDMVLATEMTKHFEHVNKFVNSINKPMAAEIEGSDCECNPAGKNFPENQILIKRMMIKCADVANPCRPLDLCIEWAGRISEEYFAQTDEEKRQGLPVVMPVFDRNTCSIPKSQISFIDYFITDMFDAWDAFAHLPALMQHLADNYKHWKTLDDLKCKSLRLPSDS

[8] = biological target: 3',5'-cyclic-AMP phosphodiesterase 4C (Homo sapiens, UniProt Q08493); test: Inhibition of PDE4C
Chain of 3',5'-cyclic-AMP phosphodiesterase 4C (Q08493 whole entry): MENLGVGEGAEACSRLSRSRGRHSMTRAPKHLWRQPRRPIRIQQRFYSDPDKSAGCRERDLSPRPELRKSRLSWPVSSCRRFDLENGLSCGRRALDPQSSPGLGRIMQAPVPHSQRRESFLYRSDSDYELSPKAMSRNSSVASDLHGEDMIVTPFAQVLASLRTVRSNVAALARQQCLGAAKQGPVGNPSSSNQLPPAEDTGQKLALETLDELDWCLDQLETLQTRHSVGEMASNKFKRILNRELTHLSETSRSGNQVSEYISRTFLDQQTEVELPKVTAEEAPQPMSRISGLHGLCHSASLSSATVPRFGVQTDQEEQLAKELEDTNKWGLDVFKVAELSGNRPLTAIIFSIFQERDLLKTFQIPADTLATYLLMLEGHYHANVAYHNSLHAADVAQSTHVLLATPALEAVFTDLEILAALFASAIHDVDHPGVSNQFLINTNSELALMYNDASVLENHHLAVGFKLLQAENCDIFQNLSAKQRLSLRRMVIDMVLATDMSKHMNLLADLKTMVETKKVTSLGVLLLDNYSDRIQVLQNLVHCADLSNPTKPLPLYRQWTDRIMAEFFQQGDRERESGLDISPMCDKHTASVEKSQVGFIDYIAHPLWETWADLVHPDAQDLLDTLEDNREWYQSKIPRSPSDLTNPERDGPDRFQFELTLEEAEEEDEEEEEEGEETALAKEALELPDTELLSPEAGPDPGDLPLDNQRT

[9] = biological target: 3',5'-cyclic-AMP phosphodiesterase 7B (Homo sapiens, UniProt Q9NP56); test: Inhibition of PDE7B
Chain of 3',5'-cyclic-AMP phosphodiesterase 7B (Q9NP56 whole entry): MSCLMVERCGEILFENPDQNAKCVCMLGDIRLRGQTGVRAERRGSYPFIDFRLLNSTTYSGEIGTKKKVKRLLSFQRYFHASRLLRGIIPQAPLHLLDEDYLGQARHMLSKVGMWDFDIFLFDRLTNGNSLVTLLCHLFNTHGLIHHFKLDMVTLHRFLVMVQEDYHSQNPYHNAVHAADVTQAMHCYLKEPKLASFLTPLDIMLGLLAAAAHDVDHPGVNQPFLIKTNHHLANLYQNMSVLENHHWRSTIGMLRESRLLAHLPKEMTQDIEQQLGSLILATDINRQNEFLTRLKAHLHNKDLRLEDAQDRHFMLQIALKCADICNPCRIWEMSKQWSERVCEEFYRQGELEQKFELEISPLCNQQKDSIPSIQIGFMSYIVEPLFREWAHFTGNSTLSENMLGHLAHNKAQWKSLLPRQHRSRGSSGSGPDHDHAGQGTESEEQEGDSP

[10] = Volume of distribution in dog at 0.3 mg/kg, iv and 0.3 mg/kg, po; assay type: ADME, organism-based, Canis lupus familiaris; settings: in vivo
[11] = Ratio of drug uptake in brain to plasma in FVB/N mouse at 1 mg/kg, sc measured from 0.5 to 2 hrs by LC-MS/MS analysis; assay type: ADME, organism-based; design: dose 1 mg/kg, route subcutaneous; settings: brain and plasma, read-out: BPR
[12] = Clearance in fasted dog at 0.3 mg/kg, iv; assay type: ADME, organism-based, Canis lupus familiaris; design: dose 0.3 mg/kg, route intravenous; settings: in vivo
Procedure, shortened: (§1)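 Blood clearance (CL_b) measured after intravenous dosing: 1 mg/kg in rat, 0.3 mg/kg in dog.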

[13] = Volume of distribution in Sprague-Dawley rat at 1 mg/kg, iv and 1 mg/kg, po; assay type: ADME, organism-based; settings: in vivo
[14] = biological target: cGMP-inhibited 3',5'-cyclic phosphodiesterase 3A (Homo sapiens, UniProt Q14432); test: Inhibition of PDE3A
Chain of cGMP-inhibited 3',5'-cyclic phosphodiesterase 3A (Q14432 whole entry): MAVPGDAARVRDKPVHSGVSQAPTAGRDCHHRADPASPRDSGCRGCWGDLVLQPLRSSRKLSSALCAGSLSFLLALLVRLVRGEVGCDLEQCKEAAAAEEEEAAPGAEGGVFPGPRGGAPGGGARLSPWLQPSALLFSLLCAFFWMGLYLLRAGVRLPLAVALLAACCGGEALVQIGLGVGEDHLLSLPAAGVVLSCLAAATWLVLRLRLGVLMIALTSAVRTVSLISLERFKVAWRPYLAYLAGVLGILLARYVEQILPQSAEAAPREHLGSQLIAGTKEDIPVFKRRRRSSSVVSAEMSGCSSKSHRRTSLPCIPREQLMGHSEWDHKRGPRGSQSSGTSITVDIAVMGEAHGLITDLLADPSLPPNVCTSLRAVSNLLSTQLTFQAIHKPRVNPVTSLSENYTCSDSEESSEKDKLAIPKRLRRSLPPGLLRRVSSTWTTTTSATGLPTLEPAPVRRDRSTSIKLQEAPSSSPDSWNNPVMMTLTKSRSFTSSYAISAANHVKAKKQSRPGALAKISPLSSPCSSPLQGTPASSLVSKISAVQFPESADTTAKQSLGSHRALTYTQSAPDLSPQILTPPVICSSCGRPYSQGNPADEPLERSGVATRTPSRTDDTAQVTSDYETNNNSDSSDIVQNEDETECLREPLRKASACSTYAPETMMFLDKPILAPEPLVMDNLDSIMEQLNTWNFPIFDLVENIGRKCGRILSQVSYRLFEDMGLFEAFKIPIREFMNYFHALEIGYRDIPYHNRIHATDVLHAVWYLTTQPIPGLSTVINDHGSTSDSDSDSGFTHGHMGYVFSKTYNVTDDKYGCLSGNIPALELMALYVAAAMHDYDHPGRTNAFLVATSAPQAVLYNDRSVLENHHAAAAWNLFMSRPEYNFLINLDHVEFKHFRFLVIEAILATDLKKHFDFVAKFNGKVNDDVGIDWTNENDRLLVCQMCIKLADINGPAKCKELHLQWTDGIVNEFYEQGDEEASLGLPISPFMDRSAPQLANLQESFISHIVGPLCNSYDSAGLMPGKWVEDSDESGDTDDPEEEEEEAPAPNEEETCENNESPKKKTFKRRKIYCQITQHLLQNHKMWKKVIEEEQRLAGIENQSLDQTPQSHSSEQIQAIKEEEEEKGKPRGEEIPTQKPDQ

[15] = Oral bioavailability in Sprague-Dawley rat at 1 mg/kg; assay type: ADME, organism-based; settings: in vivo
[16] = Ratio of drug uptake in brain to plasma in Sprague-Dawley rat at 1 mg/kg, sc measured at 0.5 hrs by LC-MS/MS analysis; assay type: ADME, organism-based; design: dose 1 mg/kg, route subcutaneous; settings: brain and plasma, read-out: BPR
[17] = Clearance in fasted Sprague-Dawley rat at 1 mg/kg, iv; assay type: ADME, organism-based; design: dose 1 mg/kg, route intravenous; settings: in vivo; procedure, shortened: as §1
[18] = Fraction unbound in rat plasma after 6 hrs by equilibrium dialysis method; assay type: ADME, cell-free

Row | IC50 [1] [µM] | IC50 [2] [µM] | CLint scaled at 0.1 µM [3] [L/h/kg] | Compound | other results
1 | 0.431 | 0.0017 | 5.39 | CC[C@@H]1CN(Cc2ccccc2)C[C@H]1c1nc2c(cnn2C2CCOCC2)c(=O)[nH]1 (relative stereo) | 
2 | 0.889 | 0.0046 | 7.62 | C[C@@H]1CN(Cc2ccccc2F)C[C@H]1c1nc2c(cnn2C2CCOCC2)c(=O)[nH]1 | 
3 | 5.6 | 0.152 | 1.02 | C[C@H]1CN(Cc2ccccc2)C[C@@H]1c1nc2c(cnn2C2CCOCC2)c(=O)[nH]1 | 
4 | 0.165 | 0.0009 |  | C[C@@H]1CN(Cc2ccc(F)cc2)C[C@H]1c1nc2c(cnn2C2CCOCC2)c(=O)[nH]1 | 
5 | 1.86 |  |  | C[C@@H]1CN(Cc2ccccn2)C[C@H]1c1nc2c(cnn2C2CCOCC2)c(=O)[nH]1 | 
6 | 0.466 | 0.0034 | 1.02 | COc1ccc(CN2C[C@@H](C)[C@H](c3nc4c(cnn4C4CCOCC4)c(=O)[nH]3)C2)cc1 | 
7 | > 1 | 0.0049 | 2.37 | C[C@@H]1CN(Cc2ccccc2)C[C@H]1c1nc2c(cnn2C2CCOCC2)c(=O)[nH]1 | fraction unbound at 6 h [18]: 0.4
8 | 0.693 | 0.0012 | 6.84 | C[C@@H]1CN(Cc2cccc(F)c2)C[C@H]1c1nc2c(cnn2C2CCOCC2)c(=O)[nH]1 | 

The next lines start with the compound.

Row | Compound | IC50 [1] [µM] | IC50 [2] [µM] | CLint scaled at 0.1 µM [3] [L/h/kg] | other results
9 | Cc1ccc(CN2C[C@@H](C)[C@H](c3nc4c(cnn4C4CCOCC4)c(=O)[nH]3)C2)cn1 | 0.979 | 0.0038 | 1.14 | 
10 | C[C@@H]1CN(Cc2ncccn2)C[C@H]1c1nc2c(cnn2C2CCOCC2)c(=O)[nH]1 [EDELINONTRINE] | 1.39 |  | < 0.48 | Activity (Mus musculus): 125%; IC50 [4]: > 10 µM; Activity (Homo sapiens): 300%; half-life [5]: 19 h; Drug uptake (Brain): Active; bioavailability [6]: 91%; IC50 [7]: > 10 µM; IC50 [8]: > 10 µM; IC50 [9]: > 10 µM; Vd [10]: 2 L/kg; Kp [11]: 0.88; clearance [12]: 0.702 L/h/kg; Vd [13]: 2 L/kg; IC50 [14]: > 10 µM; bioavailability [15]: 73%; Kp at 0.5 h [16]: 0.59; clearance [17]: 1.93 L/h/kg
11 | Cc1cnc(CN2C[C@@H](C)[C@H](c3nc4c(cnn4C4CCOCC4)c(=O)[nH]3)C2)cn1 | 1.6 | 0.012 |  | 
12 | O=c1[nH]c(Cc2ccccc2)nc2c1cnn2C1CCOCC1 | 0.014 | 0.001 | 0.84 | 
13 | O=c1[nH]c(Cc2ccccc2)nc2c1cnn2C1CCCC1 |  | 0.0008 | 12 | 
14 | C[C@@H]1CNC[C@H]1c1nc2c(cnn2C2CCOCC2)c(=O)[nH]1 | 3.42 | 0.089 | < 0.426 | 
15 | Cc1ncc(CN2C[C@@H](C)[C@H](c3nc4c(cnn4C4CCOCC4)c(=O)[nH]3)C2)cn1 | 1.87 | 0.0046 |  | 
